Measured values taken from ChEMBL document CHEMBL1681666, “Synthesis and in vitro screening of novel N-benzyl aplysinopsin analogs as potential anticancer agents” (2011).

Key:
Assay type in all cases: functional
786-0 = assay: Anticancer activity against human 786-0 cells
Procedure, shortened: (§1)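 NCI 60-cell human tumour panel (leukemia, lung, colon, CNS, melanoma, ovarian, renal, prostate, breast). A first-stage single-dose screen at 10 µM was run. Compounds giving over 60% growth inhibition in at least eight lines went on to a five-dose response. Effect was plotted against log10 molar concentration per line. GI50 is the concentration giving 50% reduction in net protein increase versus control cells. LC50 is the concentration lethal to 50% of cells.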

[1] = Anticancer activity against human Hs 578T cells; procedure, shortened: as §1
HOP-62 = assay: Anticancer activity against human HOP62 cells; procedure, shortened: as §1
HCC 2998 = assay: Anticancer activity against human HCC2998 cells; procedure, shortened: as §1
NCI-H23 = assay: Anticancer activity against human NCI-H23 cells; procedure, shortened: as §1
OVCAR-4 = assay: Anticancer activity against human OVCAR4 cells; procedure, shortened: as §1
MDA-MB-435 = assay: Anticancer activity against human MDA-MB-435 cells; procedure, shortened: as §1
HOP-92 = assay: Anticancer activity against human HOP92 cells
Procedure, shortened: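 NCI 60-cell human tumour panel screen that includes non-small cell lung lines. The first stage used a single 10 µM dose. Compounds reaching more than 60% growth inhibition in at least eight lines went on to five-dose response testing. GI50 and LC50 came from curves of effect against log10 molar concentration. GI50 is the concentration giving a 50% reduction in net protein increase versus control cells.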

SK-OV-3 = assay: Anticancer activity against human SKOV3 cells; procedure, shortened: as §1
Malme-3M = assay: Anticancer activity against human MALME-3M cells; procedure, shortened: as §1
KM12 = assay: Anticancer activity against human KM12 cells; procedure, shortened: as §1
UACC-257 = assay: Anticancer activity against human UACC257 cells
Procedure, shortened: (§2)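 NCI 60-cell-line panel. A single-dose (10 µM) prescreen was run first. Compounds giving over 60% growth inhibition in at least eight lines then went to five-dose response studies. Dose-response curves of effect versus log10 concentration. GI50 is the molar concentration giving a 50% reduction in net protein increase versus control cells. LC50 is the concentration lethal to 50% of cells.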

TK-10 = assay: Anticancer activity against human TK10 cells; procedure, shortened: as §2
NCI-H460 = assay: Anticancer activity against human NCI-H460 cells; procedure, shortened: as §1
A498 = assay: Anticancer activity against human A498 cells; procedure, shortened: as §1
RXF 393 = assay: Anticancer activity against human RXF393 cells; procedure, shortened: as §1
UO-31 = assay: Anticancer activity against human UO31 cells; procedure, shortened: as §2
BT-549 = assay: Anticancer activity against human BT549 cells; procedure, shortened: as §1
SF-539 = assay: Anticancer activity against human SF539 cells; procedure, shortened: as §1
HCT-116 = assay: Anticancer activity against human HCT116 cells; procedure, shortened: as §1
CCRF-CEM = assay: Anticancer activity against human CCRF-CEM cells; procedure, shortened: as §1
IGROV-1 = assay: Anticancer activity against human IGROV1 cells; procedure, shortened: as §1
CAKI-1 = assay: Anticancer activity against human Caki1 cells; procedure, shortened: as §1
SNB-19 = assay: Anticancer activity against human SNB19 cells; procedure, shortened: as §1
SK-MEL-5 = assay: Anticancer activity against human SK-MEL-5 cells; procedure, shortened: as §1
OVCAR-5 = assay: Anticancer activity against human OVCAR5 cells; procedure, shortened: as §1
SF-295 = assay: Anticancer activity against human SF295 cells; procedure, shortened: as §1
EKVX = assay: Anticancer activity against human EKVX cells; procedure, shortened: as §1
OVCAR-3 = assay: Anticancer activity against human OVCAR3 cells; procedure, shortened: as §1
PC-3 = assay: Anticancer activity against human PC3 cells; procedure, shortened: as §1
SF-268 = assay: Anticancer activity against human SF268 cells; procedure, shortened: as §1
M14 = assay: Anticancer activity against human M14 cells; procedure, shortened: as §1
A549 = assay: Anticancer activity against human A549 cells; procedure, shortened: as §1
SK-MEL-2 = assay: Anticancer activity against human SK-MEL-2 cells; procedure, shortened: as §1
MCF7 = assay: Anticancer activity against human MCF7 cells; procedure, shortened: as §1
MDA-MB-231 = assay: Anticancer activity against human MDA-MB-231 cells; procedure, shortened: as §1
MDA-MB-468 = assay: Anticancer activity against human MDA-MB-468 cells; procedure, shortened: as §1
OVCAR-8 = assay: Anticancer activity against human OVCAR8 cells; procedure, shortened: as §1
HCT-15 = assay: Anticancer activity against human HCT15 cells; procedure, shortened: as §1
ACHN = assay: Anticancer activity against human ACHN cells; procedure, shortened: as §1
SN12C = assay: Anticancer activity against human SN12C cells; procedure, shortened: as §1
NCI-H322M = assay: Anticancer activity against human NCI-H322M cells; procedure, shortened: as §1
COLO 205 = assay: Anticancer activity against human COLO205 cells; procedure, shortened: as §1
SNB-75 = assay: Anticancer activity against human SNB75 cells; procedure, shortened: as §2
NCI-H226 = assay: Anticancer activity against human NCI-H226 cells; procedure, shortened: as §1
UACC-62 = assay: Anticancer activity against human UACC62 cells; procedure, shortened: as §2
SW-620 = assay: Anticancer activity against human SW620 cells; procedure, shortened: as §2
[2] = Anticancer activity against human NCI/ADR cells; conditions: NCI/ADR-RES; procedure, shortened: as §1
T47D = assay: Anticancer activity against human T47D cells; procedure, shortened: as §2
MOLT-4 = assay: Anticancer activity against human MOLT4 cells; procedure, shortened: as §1
SK-MEL-28 = assay: Anticancer activity against human SK-MEL-28 cells; procedure, shortened: as §1
K562 = assay: Anticancer activity against human K562 cells; procedure, shortened: as §1
HT-29 = assay: Anticancer activity against human HT-29 cells; procedure, shortened: as §1
LOX IMVI = assay: Anticancer activity against human LOXIMVI cells; procedure, shortened: as §1
HL-60(TB) = assay: Anticancer activity against human HL-60(TB) cells; procedure, shortened: as §1
DU-145 = assay: Anticancer activity against human DU145 cells; procedure, shortened: as §1
[3] = Anticancer activity against human […] cells; procedure, shortened: as §1
U-251 = assay: Anticancer activity against human U251 cells; procedure, shortened: as §2
NCI-H522 = assay: Anticancer activity against human NCI-H522 cells; procedure, shortened: as §1
[4] = read-out: LC50 (the source's name)

N=C1NC(=O)/C(=C/c2cn(Cc3ccc(F)cc3)c3ccc(Cl)cc23)S1
5.64 µM: GI50 (TK-10)
30.1 µM: CC50 (OVCAR-3; [4])
71 µM: GI50 (NCI-H322M)
> 100 µM: CC50 (786-0; [4]) | CC50 [1, 4] | GI50 (HOP-62) | CC50 (HOP-62; [4]) | GI50 (HCC 2998) | CC50 (HCC 2998; [4]) | CC50 (NCI-H23; [4]) | CC50 (OVCAR-4; [4]) | CC50 (MDA-MB-435; [4]) | GI50 (HOP-92) | GI50 (SK-OV-3) | CC50 (SK-OV-3; [4]) | CC50 (Malme-3M; [4]) | CC50 (KM12; [4]) | CC50 (TK-10; [4]) | GI50 (NCI-H460) | CC50 (NCI-H460; [4]) | CC50 (A498; [4]) | CC50 (RXF 393; [4]) | GI50 (UO-31) | CC50 (UO-31; [4]) | CC50 (BT-549; [4]) | CC50 (SF-539; [4]) | CC50 (HCT-116; [4]) | GI50 (CCRF-CEM) | CC50 (CCRF-CEM; [4]) | CC50 (IGROV-1; [4]) | GI50 (CAKI-1) | CC50 (CAKI-1; [4]) | GI50 (SNB-19) | CC50 (SNB-19; [4]) | GI50 (SK-MEL-5) | CC50 (SK-MEL-5; [4]) | GI50 (OVCAR-5) | CC50 (OVCAR-5; [4]) | GI50 (SF-295) | CC50 (SF-295; [4]) | GI50 (EKVX) | CC50 (EKVX; [4]) | GI50 (OVCAR-3) | CC50 (PC-3; [4]) | CC50 (SF-268; [4]) | CC50 (M14; [4]) | CC50 (A549; [4]) | GI50 (SK-MEL-2) | CC50 (SK-MEL-2; [4]) | GI50 (MCF7) | CC50 (MCF7; [4]) | CC50 (MDA-MB-231; [4]) | GI50 (MDA-MB-468) | CC50 (MDA-MB-468; [4]) | CC50 (OVCAR-8; [4]) | GI50 (HCT-15) | CC50 (HCT-15; [4]) | GI50 (ACHN) | CC50 (ACHN; [4]) | GI50 (SN12C) | CC50 (SN12C; [4]) | CC50 (NCI-H322M; [4]) | GI50 (COLO 205) | CC50 (COLO 205; [4]) | CC50 (SNB-75; [4]) | CC50 (NCI-H226; [4]) | GI50 (UACC-62) | CC50 (UACC-62; [4]) | CC50 (SW-620; [4]) | GI50 [2] | CC50 [2, 4] | GI50 (T47D) | CC50 (T47D; [4]) | GI50 (MOLT-4) | CC50 (MOLT-4; [4]) | GI50 (SK-MEL-28) | CC50 (SK-MEL-28; [4]) | CC50 (K562; [4]) | CC50 (HT-29; [4]) | CC50 (LOX IMVI; [4]) | GI50 (HL-60(TB)) | CC50 (HL-60(TB); [4]) | CC50 (DU-145; [4]) | GI50 [3] | CC50 [3, 4] | CC50 (U-251; [4]) | CC50 (NCI-H522; [4])
38.3 µM: GI50 (SW-620)
5.41 µM: GI50 (HCT-116)
0.013 µM: GI50 (UACC-257)
0.3 µM: CC50 (UACC-257; [4])
4.4 µM: GI50 (SF-539)
23.6 µM: GI50 (PC-3)
2.47 µM: GI50 (SNB-75)
3.02 µM: GI50 (IGROV-1)
1.62 µM: GI50 (RXF 393)
5.24 µM: GI50 (DU-145)
57.2 µM: GI50 (M14)
23.5 µM: GI50 (Malme-3M)
32.4 µM: GI50 (MDA-MB-435)
6.45 µM: GI50 (MDA-MB-231)
0.019 µM: GI50 (OVCAR-8)
0.77 µM: GI50 (A549)
77.6 µM: GI50 (K562)
11 µM: GI50 (NCI-H522)
7.49 µM: GI50 (KM12)
31.5 µM: GI50 (A498)
2.94 µM: GI50 (U-251)
37.4 µM: GI50 (786-0)
98.8 µM: GI50 (BT-549)
3.67 µM: GI50 [1]
2.32 µM: GI50 (LOX IMVI)
60.1 µM: GI50 (NCI-H23)
32 µM: GI50 (SF-268)
20.8 µM: GI50 (HT-29)
80.7 µM: GI50 (NCI-H226)
2.49 µM: GI50 (OVCAR-4)
